# ChEMBL document CHEMBL1150387, “Development and experimental validation of a docking strategy for the generation of kinase-targeted libraries” (J Med Chem, 2008)
# Tests used:
# [1] = Inhibition of IRK at 10 uM by HTRF assay relative to control
# Outline: (§1)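 HTRF kinase assay, one panel of kinases. Inhibitor stock 50 µM in 100% DMSO; tested at 10 µM. ATP and substrate at final levels near Km. Final buffer: 50 mM Hepes/NaOH pH 7.4, 40 µM Na3VO4, 0.005% Tween-20, 1 mM DTT, MnCl2 or MgCl2 at kinase-dependent levels. Started by adding ATP/substrate. Reaction run at room temperature, time varied by kinase. Detection mix in 50 mM Hepes pH 7.4, 0.1% BSA, 150 mM KF, incubated ≥1 h at room temperature. Activity expressed as % of uninhibited control; n=2.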
# [2] = target: Receptor-type tyrosine-protein kinase FLT3 (Homo sapiens) (UniProt P36888); assay: Inhibition of FLT3 at 10 uM by HTRF assay relative to control; outline: as §1
# [3] = target: Epidermal growth factor receptor (Homo sapiens) (UniProt P00533); assay: Inhibition of EGFR at 10 uM by HTRF assay relative to control; outline: as §1
# [4] = target: T1, Mitogen-activated protein kinase 12 (Homo sapiens) (UniProt P53778); assay: Inhibition of p38-gamma at 10 uM by HTRF assay relative to control; outline: as §1
# T1 sequence (whole entry): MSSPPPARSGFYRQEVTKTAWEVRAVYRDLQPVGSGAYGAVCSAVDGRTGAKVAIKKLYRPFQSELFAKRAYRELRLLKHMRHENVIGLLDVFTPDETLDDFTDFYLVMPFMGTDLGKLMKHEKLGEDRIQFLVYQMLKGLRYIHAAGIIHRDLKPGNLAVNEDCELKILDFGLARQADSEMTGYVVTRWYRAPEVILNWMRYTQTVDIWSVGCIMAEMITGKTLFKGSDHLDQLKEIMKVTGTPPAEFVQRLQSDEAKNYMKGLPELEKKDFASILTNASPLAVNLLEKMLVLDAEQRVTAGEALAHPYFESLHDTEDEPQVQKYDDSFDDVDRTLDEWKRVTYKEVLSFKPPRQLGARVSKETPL
# [5] = target: Mitogen-activated protein kinase 9 (Homo sapiens) (UniProt P45984); assay: Inhibition of JNK2 at 10 uM by HTRF assay relative to control; outline: as §1
# Chain of Mitogen-activated protein kinase 9 (Homo sapiens) (P45984 whole entry, looked up): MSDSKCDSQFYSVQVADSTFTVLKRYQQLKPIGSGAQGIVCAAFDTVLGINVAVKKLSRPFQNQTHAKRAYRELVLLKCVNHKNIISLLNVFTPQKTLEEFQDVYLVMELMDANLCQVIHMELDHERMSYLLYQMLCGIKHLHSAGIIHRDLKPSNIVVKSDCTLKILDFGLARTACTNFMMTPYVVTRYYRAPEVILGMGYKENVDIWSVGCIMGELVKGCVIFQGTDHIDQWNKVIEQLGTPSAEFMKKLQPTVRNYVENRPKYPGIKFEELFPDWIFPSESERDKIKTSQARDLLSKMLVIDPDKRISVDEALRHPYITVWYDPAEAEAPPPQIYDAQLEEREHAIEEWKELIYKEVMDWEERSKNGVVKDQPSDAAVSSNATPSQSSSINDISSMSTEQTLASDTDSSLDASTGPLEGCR
# [6] = target: Mitogen-activated protein kinase 8 (Homo sapiens) (UniProt P45983); assay: Inhibition of JNK1 at 10 uM by HTRF assay relative to control; outline: as §1
# Chain of Mitogen-activated protein kinase 8 (Homo sapiens) (P45983 whole entry): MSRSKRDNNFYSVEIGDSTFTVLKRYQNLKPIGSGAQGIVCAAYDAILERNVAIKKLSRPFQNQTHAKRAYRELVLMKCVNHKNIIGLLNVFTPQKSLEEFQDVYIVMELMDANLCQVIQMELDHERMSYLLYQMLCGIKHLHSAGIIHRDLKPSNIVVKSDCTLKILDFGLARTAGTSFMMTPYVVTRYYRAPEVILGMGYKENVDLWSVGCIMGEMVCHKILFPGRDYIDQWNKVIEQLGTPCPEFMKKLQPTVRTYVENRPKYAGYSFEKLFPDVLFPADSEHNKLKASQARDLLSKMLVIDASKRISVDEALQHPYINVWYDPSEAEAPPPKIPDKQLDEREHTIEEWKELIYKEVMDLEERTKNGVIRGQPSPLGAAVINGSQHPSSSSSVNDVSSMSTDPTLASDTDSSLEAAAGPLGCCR
# [7] = target: T2, Calcium/calmodulin-dependent protein kinase type IV (Homo sapiens) (UniProt Q16566); assay: Inhibition of CaMK4 at 10 uM by HTRF assay relative to control; outline: as §1
# T2 sequence (whole entry): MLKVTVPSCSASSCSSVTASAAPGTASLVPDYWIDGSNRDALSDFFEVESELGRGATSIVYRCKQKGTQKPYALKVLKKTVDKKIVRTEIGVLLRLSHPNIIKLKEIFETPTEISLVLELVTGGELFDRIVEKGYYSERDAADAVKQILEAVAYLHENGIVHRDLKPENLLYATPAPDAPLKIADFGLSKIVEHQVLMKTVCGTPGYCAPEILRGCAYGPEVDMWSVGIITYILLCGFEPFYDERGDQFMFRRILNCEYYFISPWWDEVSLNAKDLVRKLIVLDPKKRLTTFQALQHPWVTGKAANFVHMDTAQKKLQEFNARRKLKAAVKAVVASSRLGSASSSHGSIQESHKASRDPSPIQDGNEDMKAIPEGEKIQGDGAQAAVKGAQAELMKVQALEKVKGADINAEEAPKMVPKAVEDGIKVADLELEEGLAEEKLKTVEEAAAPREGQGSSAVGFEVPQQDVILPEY
# [8] = target: Ribosomal protein S6 kinase alpha-3 (Homo sapiens) (UniProt P51812); assay: Inhibition of RSK2 at 10 uM by HTRF assay relative to control; outline: as §1
# Chain of Ribosomal protein S6 kinase alpha-3 (Homo sapiens) (P51812 whole entry): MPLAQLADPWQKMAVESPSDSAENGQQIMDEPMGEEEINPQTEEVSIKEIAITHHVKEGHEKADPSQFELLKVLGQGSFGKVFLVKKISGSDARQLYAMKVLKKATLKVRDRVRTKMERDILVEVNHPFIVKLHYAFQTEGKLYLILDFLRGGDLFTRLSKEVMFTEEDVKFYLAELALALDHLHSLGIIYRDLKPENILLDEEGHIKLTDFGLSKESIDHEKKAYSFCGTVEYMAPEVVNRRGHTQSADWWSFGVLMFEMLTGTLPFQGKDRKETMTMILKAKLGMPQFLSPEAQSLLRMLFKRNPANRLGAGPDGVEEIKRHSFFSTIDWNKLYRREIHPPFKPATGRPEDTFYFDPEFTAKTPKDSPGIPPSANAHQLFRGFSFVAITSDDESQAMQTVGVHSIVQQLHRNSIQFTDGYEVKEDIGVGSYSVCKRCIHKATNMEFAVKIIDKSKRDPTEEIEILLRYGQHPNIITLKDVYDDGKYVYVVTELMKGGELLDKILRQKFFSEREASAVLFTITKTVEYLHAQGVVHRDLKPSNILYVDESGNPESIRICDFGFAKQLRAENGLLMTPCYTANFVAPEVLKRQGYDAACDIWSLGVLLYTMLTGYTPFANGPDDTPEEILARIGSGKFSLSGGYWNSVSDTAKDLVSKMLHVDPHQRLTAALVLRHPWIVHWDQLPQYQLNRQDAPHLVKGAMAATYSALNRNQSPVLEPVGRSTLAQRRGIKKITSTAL
# [9] = target: Rho-associated protein kinase 2 (Homo sapiens) (UniProt O75116); assay: Inhibition of ROCK2 at 10 uM by HTRF assay relative to control; outline: as §1
# Chain of Rho-associated protein kinase 2 (Homo sapiens) (O75116 whole entry, looked up): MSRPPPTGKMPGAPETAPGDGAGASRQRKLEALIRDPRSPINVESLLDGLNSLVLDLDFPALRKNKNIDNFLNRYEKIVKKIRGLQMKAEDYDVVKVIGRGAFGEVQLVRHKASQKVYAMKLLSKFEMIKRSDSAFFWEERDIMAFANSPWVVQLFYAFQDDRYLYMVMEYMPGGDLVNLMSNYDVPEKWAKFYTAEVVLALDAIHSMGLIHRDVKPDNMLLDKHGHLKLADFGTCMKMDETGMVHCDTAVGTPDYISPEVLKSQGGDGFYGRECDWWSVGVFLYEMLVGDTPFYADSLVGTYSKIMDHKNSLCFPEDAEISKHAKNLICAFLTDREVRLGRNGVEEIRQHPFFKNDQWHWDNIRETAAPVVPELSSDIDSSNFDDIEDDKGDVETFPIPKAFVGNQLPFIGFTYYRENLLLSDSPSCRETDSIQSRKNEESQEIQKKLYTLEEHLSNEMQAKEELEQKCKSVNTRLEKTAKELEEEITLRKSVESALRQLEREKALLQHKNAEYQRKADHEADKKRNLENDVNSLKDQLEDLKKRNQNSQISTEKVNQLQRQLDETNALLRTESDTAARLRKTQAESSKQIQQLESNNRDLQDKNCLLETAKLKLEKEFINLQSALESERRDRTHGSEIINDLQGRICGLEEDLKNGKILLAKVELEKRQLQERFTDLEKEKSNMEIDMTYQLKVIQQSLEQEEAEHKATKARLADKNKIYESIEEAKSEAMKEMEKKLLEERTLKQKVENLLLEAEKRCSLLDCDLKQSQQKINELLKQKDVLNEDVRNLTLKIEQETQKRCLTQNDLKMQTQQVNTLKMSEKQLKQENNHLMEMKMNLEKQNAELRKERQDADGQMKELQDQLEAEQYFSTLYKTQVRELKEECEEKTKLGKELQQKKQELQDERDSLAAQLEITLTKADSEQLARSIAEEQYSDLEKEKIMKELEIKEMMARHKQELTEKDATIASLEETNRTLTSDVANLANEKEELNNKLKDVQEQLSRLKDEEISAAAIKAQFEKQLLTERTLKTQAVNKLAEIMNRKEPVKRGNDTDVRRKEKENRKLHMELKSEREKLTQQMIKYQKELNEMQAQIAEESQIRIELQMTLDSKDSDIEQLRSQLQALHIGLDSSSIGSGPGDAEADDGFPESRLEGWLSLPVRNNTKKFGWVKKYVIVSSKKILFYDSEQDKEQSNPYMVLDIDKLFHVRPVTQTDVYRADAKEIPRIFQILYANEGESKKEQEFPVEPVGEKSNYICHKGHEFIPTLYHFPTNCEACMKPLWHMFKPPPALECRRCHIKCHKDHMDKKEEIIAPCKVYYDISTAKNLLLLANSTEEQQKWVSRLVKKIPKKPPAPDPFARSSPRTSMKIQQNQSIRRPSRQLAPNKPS
# [10] = target: Protein kinase C alpha type (Homo sapiens) (UniProt P17252); assay: Inhibition of PKCalpha at 10 uM by HTRF assay relative to control; outline: as §1
# [11] = target: T3, Tyrosine-protein kinase ZAP-70 (Homo sapiens) (UniProt P43403); assay: Inhibition of ZAP70 at 10 uM by HTRF assay relative to control; outline: as §1
# T3 sequence (whole entry): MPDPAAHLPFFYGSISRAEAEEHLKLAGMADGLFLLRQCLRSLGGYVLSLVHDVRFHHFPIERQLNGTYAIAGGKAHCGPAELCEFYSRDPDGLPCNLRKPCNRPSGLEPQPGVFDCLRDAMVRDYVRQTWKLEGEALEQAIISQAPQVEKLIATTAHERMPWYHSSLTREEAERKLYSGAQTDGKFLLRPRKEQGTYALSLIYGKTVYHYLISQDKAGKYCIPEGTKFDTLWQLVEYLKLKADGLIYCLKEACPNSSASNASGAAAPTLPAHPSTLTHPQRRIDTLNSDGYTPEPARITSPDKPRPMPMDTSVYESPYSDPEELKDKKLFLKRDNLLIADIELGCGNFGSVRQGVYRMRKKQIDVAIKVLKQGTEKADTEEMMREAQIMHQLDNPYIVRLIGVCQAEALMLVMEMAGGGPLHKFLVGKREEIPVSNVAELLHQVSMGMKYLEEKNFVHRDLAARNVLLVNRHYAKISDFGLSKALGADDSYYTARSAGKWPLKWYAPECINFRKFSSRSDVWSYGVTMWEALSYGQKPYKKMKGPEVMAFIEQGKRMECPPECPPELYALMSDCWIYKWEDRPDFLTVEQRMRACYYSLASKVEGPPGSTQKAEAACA
# [12] = target: Proto-oncogene tyrosine-protein kinase Src (Homo sapiens) (UniProt P12931); assay: Inhibition of Src at 10 uM by HTRF assay relative to control; outline: as §1
# Chain of Proto-oncogene tyrosine-protein kinase Src (Homo sapiens) (P12931 2-536 limits assumed): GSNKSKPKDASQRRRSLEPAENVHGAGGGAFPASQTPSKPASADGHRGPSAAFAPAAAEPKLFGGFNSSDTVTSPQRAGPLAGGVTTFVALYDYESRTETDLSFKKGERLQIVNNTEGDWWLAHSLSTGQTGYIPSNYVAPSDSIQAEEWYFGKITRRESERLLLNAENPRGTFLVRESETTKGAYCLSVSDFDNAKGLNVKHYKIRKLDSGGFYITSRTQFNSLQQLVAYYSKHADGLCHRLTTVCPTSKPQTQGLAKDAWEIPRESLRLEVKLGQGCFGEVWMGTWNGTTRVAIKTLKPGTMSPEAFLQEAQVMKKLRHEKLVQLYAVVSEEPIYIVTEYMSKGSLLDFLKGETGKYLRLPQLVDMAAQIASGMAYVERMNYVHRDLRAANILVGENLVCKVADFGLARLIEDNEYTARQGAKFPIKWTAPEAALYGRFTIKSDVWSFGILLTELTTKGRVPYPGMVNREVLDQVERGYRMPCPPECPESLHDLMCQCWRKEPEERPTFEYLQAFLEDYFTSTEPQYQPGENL
# [13] = target: Tyrosine-protein kinase Lck (Homo sapiens) (UniProt P06239); assay: Inhibition of Lck at 10 uM by HTRF assay relative to control; outline: as §1
# Chain of Tyrosine-protein kinase Lck (Homo sapiens) (P06239 2-509 limits assumed): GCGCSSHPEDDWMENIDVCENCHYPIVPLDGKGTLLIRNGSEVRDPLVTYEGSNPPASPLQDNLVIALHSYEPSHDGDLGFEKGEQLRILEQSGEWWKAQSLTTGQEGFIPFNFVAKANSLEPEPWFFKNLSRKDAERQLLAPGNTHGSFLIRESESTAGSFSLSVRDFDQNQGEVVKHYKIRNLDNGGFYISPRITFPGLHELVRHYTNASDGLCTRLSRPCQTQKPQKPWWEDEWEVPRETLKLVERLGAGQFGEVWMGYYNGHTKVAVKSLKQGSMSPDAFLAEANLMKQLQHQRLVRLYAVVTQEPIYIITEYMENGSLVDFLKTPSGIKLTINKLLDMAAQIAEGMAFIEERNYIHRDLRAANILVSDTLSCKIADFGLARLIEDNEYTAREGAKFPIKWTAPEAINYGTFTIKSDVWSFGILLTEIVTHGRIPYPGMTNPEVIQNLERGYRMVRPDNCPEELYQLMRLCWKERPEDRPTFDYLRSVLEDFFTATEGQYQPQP
# [14] = target: Focal adhesion kinase 1 (Homo sapiens) (UniProt Q05397); assay: Inhibition of FAK at 10 uM by HTRF assay relative to control; outline: as §1
# [15] = target: Platelet-derived growth factor receptor beta (Homo sapiens) (UniProt P09619); assay: Inhibition of PDGFRbeta at 10 uM by HTRF assay relative to control; outline: as §1
# [16] = target: 3-phosphoinositide-dependent protein kinase 1 (Homo sapiens) (UniProt O15530); assay: Inhibition of PDK1 at 10 uM by HTRF assay relative to control
# Chain of 3-phosphoinositide-dependent protein kinase 1 (Homo sapiens) (O15530 whole entry, looked up): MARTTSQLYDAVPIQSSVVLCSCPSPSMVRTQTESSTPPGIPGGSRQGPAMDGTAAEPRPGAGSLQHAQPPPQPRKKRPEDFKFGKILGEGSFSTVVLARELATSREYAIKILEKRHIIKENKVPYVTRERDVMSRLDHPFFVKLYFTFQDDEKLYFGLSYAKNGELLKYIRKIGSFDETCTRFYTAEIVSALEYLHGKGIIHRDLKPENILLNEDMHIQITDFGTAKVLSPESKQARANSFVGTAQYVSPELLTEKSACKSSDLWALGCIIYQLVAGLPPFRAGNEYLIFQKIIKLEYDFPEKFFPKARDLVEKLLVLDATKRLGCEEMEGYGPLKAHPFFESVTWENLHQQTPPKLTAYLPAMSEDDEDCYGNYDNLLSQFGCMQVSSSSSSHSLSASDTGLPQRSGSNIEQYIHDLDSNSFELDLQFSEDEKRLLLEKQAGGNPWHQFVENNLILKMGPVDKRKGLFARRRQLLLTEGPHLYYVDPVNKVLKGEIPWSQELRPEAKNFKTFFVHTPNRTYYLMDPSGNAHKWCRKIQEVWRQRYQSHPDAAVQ
Compound,inhibition [1],inhibition [2],inhibition [3],inhibition [4],inhibition [5],inhibition [6],inhibition [7],inhibition [8],inhibition [9],inhibition [10],inhibition [11],inhibition [12],inhibition [13],inhibition [14],inhibition [15],inhibition [16]
COC[C@@H]1CCCN1C(=O)[C@@H]1CCCN1c1nccc(Nc2ccccc2)n1,0%,0%,0%,4%,4%,0%,0%,0%,3%,0%,6%,0%,0%,0%,8%,1%
O=C(COc1ccccc1)N1CCN(c2nccc(Nc3ccc4ncsc4c3)n2)CC1,0%,0%,81%,5%,44%,34%,0%,0%,7%,0%,0%,13%,22%,15%,30%,0%
Cc1cccc(Nc2nccc3c2CN(C(=O)c2cc(C)n(C)c2C)CC3)c1,0%,0%,82%,1%,3%,0%,0%,0%,0%,1%,4%,0%,0%,1%,5%,0%
Cc1cccc(Nc2nccc(Nc3cccc(C(=O)N(C)CCc4ccccn4)c3)n2)c1,66%,86%,8%,2%,37%,49%,0%,57%,5%,0%,23%,64%,45%,99%,93%,8%
CN(C)c1ccc(C(=O)N2CCN(c3ncnc4c3CN(Cc3ccccc3)CC4)CC2)c2ccccc12,0%,0%,0%,0%,1%,6%,0%,0%,0%,0%,2%,0%,0%,0%,4%,0%
Nc1nc(Nc2ccc3ncsc3c2)cc(N2CCC[C@H]2C(=O)NCCc2cccc(I)c2)n1,0%,11%,0%,2%,5%,0%,0%,0%,1%,0%,2%,0%,0%,4%,14%,7%
O=C(NCCc1ccc(O)cc1)c1cccc(Nc2nccc(Nc3ccc4ncsc4c3)n2)c1,1%,98%,0%,0%,39%,55%,0%,3%,11%,0%,3%,71%,1%,78%,89%,0%
CN(CCc1ccccn1)C(=O)[C@@H]1CCCN1c1nccc(Nc2ccccc2)n1,0%,0%,0%,2%,2%,0%,0%,0%,0%,1%,3%,0%,0%,2%,5%,0%
O=C(NC1Cc2ccccc2C1)c1cccc(Nc2ccnc(N3CCN(c4ccccc4)CC3)n2)c1,0%,0%,0%,2%,3%,0%,0%,0%,1%,0%,6%,9%,0%,0%,8%,0%
Cc1cccc(N(C)c2cc(Nc3cccc(C(=O)N4CCCC5CCCCC54)c3)ncn2)c1 (stereo unspecified),0%,0%,84%,1%,0%,2%,0%,0%,0%,0%,0%,3%,0%,8%,5%,0%
COC[C@@H]1CCCN1C(=O)[C@@H]1CCCN1c1cc(Nc2cccc(OC)c2)nc(N)n1,0%,0%,2%,3%,2%,0%,0%,5%,0%,5%,0%,4%,0%,2%,4%,0%
COC[C@@H]1CCCN1C(=O)C1CCCN1c1cc(Nc2cccc(Br)c2)ncn1 (stereo partly specified),0%,0%,0%,0%,0%,0%,0%,0%,0%,0%,0%,3%,0%,5%,6%,0%
COC(=O)C(CO)NC(=O)[C@@H]1CCCN1c1nccc(Oc2cccc(C)c2)n1 (stereo partly specified),0%,0%,0%,0%,8%,5%,0%,0%,0%,0%,0%,0%,0%,6%,0%,0%
Nc1nc(Nc2ccccc2)cc(N2CCC(C(=O)NCCc3ccccn3)CC2)n1,0%,0%,0%,6%,1%,0%,0%,0%,0%,0%,0%,0%,0%,1%,0%,0%
Cc1cccc(N(C)c2cc(Nc3cccc(C(=O)NCCCn4ccnc4)c3)ncn2)c1,0%,15%,100%,2%,22%,24%,0%,0%,0%,7%,4%,24%,24%,15%,37%,0%
O=C(NCc1ccncc1)c1cccc(Nc2cc(Nc3cccc(Br)c3)ncn2)c1,0%,35%,100%,0%,38%,28%,0%,5%,13%,2%,9%,30%,32%,12%,26%,4%
